The source of these data is ChEMBL document CHEMBL1131020, “Synthesis of 7,8-(methylenedioxy)-1-phenyl-3,5-dihydro-4H-2, 3-benzodiazepin-4-ones as novel and potent noncompetitive AMPA receptor antagonists” (J Med Chem, 1998).

Structures are written as SMILES.

For one assay, the species on record is Rattus norvegicus. Put plainly: In vitro inhibition of AMPA activated current in xenopus oocytes expressing rat cerebral cortex poly(A)+ RNA. Type of assay: functional. The method in brief: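 Two-electrode voltage clamp, holding -70 mV, of Xenopus oocytes injected with ~25 ng rat cerebral cortex poly(A)+ RNA, superfused in Ringer. Baseline current from 10 μM AMPA. Antagonist at increasing concentrations preapplied ~30 s, then coapplied with 10 μM AMPA. IC50 from four-parameter logistic fit to pooled data of 3–4 experiments, mean ± SEM.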

Another assay relates to Mus musculus. In words: In vivo anticonvulsant activity in mouse determined by maximum electroshock induced seizure (MES) assay. The class given is functional. The procedure, abridged: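 Male NSA mice; compound in 10% Tween-80/water, iv, 5 min before test. Corneal electrodes deliver 50 mA, 60 pulses/s, 0.8-ms pulse width, 1-s d.c. Protection means no tonic hindlimb extension >90° within 30 s. Screened at 10 mg/kg (n = 8), then 4–5 doses (n = 15–24/dose). ED50 with 95% CI by Litchfield–Wilcoxon.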

For `COc1cc2c(cc1OC)C(c1ccc(N)cc1)=NNC(=O)C2`, the IC50 in the assay listed under Rattus norvegicus was 180 µM. The same compound came in with an ED50 in the assay on Mus musculus above 10 mg/kg. For `O=C1Cc2cc3c(cc2C(c2ccc(F)cc2)=NN1)OCO3` the same measures were 62 µM and above 10 mg/kg.

`Nc1ccc(C2=NNC(=O)Cc3cc4c(cc32)OCO4)cc1` had an IC50 in the assay listed under Rattus norvegicus of 2.7 µM. In the assay on Mus musculus, the ED50 stood at 2.8 mg/kg.

In turn, `CC1=NN=C(c2ccc(N)cc2)c2cc3c(cc2C1)OCO3` [GYKI-52466] displayed an IC50 in the assay listed under Rattus norvegicus of 6.9 µM. In the assay on Mus musculus, this compound registered an ED50 of 4.6 mg/kg. `O=C1Cc2cc3c(cc2C(c2ccc([N+](=O)[O-])cc2)=NN1)OCO3`: in the assay filed under Rattus norvegicus, the IC50 is 56 µM. In the assay on Mus musculus, this compound gave an ED50 above 10 mg/kg. The compound `COc1ccc(C2=NNC(=O)Cc3cc4c(cc32)OCO4)cc1` yielded an IC50 in the assay filed under Rattus norvegicus of 23 µM. Take `Cc1ccc(C2=NNC(=O)Cc3cc4c(cc32)OCO4)cc1`: the 50% inhibitory concentration (IC50) in the assay listed under Rattus norvegicus worked out at 15 µM. Besides, the ED50 with Mus musculus amounted to 16 mg/kg. `O=C1Cc2cc3c(cc2C(c2ccccc2)=NN1)OCO3` returned an IC50 in the assay listed under Rattus norvegicus of 21 µM. The compound also yielded an ED50 in the assay with Mus musculus of 12.9 mg/kg.

What is called IC50 is the concentration that inhibits the measured activity by half. What is called ED50 is the dose at which the effect has come halfway, by size or by number of responders. Low readings indicate greater potency, high ones weaker potency.
